Experimental data as given in ChEMBL document CHEMBL4038266, “Griseofulvin Derivative and Indole Alkaloids from Penicillium griseofulvum CPCC 400528” (J Nat Prod, 2017).

Experiments:
[1] = system: Human immunodeficiency virus 1; experiment: Antiviral activity against VSV pseudotyped HIV1 infected in SupT1 cells after 48 hrs by luciferase reporter gene assay; type: functional, cell-based; settings: Human immunodeficiency virus 1, SUP-T1, 48 h
Summary of the method: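 VSV-G pseudotyped HIV-1 produced by cotransfecting 293T cells (2 × 10^5/mL) with 0.6 μg pNL-Luc-E and 0.4 μg pHIT/G. Supernatant harvested after 48 h, 0.45 μm filtered, and capsid quantified by p24 antigen-capture ELISA. SupT1 cells infected at MOI 1 with or without compound, 37 °C, 48 h. Inhibition read by firefly luciferase. Efavirenz positive control.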

Escherichia coli = experiment: Antibacterial activity against Escherichia coli after 18 hrs by broth microdilution method; type: functional
Summary of the method: (§1)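 Broth microdilution per CLSI, using ATCC standard strains. Final compound concentrations ran from 0.125 to 256 μg/mL. Plates were incubated at 37 °C for 18 h. MIC was taken as the lowest concentration preventing visible bacterial growth. Levofloxacin served as the positive control.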

Staphylococcus aureus = experiment: Antibacterial activity against Staphylococcus aureus after 18 hrs by broth microdilution method; type: functional; summary of the method: as §1

Row | SMILES | IC50 [1] [µM] | MIC (Escherichia coli) [µg/mL] | MIC (Staphylococcus aureus) [µg/mL]
1 | Cc1cc(=O)n2c(n1)-c1c(cc3cccc4c3c1C(=O)N4C)C2(C)C | 77.9 | > 64 | > 64
2 | CC(=O)[C@@]1(O)C(=O)N2C(C)(C)[C@@H]3Cc4cccc5c4[C@@]4(O[C@@]1(O)[C@@]2(O)[C@H]34)C(=O)N5 | 70.1 | > 64 | > 64
3 | Cc1cc(=O)n2c(n1)-c1c(cc3cccc4c3c1C(=O)N4)C2(C)C | 20.5 | > 64 | > 64
4 | COc1cc(O)c2c(=O)c3c(C)cc(O)cc3oc2c1 | 79.4 | > 64 | > 64
5 | CN1C(=O)c2c3c(cc4cccc1c24)C(C)(C)NC3=O | 12.6 | > 64 | > 64
6 | COC1=CC(=O)C[C@@H](C)[C@]12Oc1cc(OC)cc(OC)c1C2=O | 89.7 | > 64 | > 64
7 | COc1cc(OC)c2c(c1Cl)O[C@@]1(C(=O)C=C(NCCC(C)C)C[C@H]1C)C2=O | 33.2 | > 64 | > 64
8 | COc1ccc2c3c1C(=O)CC(C)(C)N3C(=O)[C@]21C[C@]2([N+](=O)[O-])CN3CCC[C@H]3C[C@@H]2C1(C)C | 57.7 | > 64 | > 64
9 | COC1=CC(=O)C[C@@H](C)[C@]12Oc1c(Cl)c(OC)cc(OC)c1C2=O [GRISEOFULVIN] | 87.1 | > 64 | > 64
